ChEMBL document CHEMBL1955851, “Fatty acyl amide derivatives of doxorubicin: synthesis and in vitro anticancer activities” (Eur J Med Chem, 2011)
Calls of active or inactive are those of the source. The rule behind the calls is not given here.

Assays:
[1] = n-Octanol-water partition coefficient, log P of the compound by shake flask method; type: physicochemical
Outline: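 Shake-flask method. 100 µg of derivative partitioned between 300 µL 1-octanol and 300 µL distilled water, shaken 30 min, phases left to separate. Each phase quantified by UV spectroscopy against a standard spectrum. P = octanol/water concentration ratio, reported as Log P. Mean of three runs.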

SK-OV-3 [2] = experiment: Antiproliferative activity against human SKOV3 cells assessed as growth inhibition at 1 uM after 24 to 96 hrs by spectrophotometry; type: functional, cell-based
Outline: (§1)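 CellTiter 96 AQueous One (MTS) proliferation assay. Cells grown at 37 °C, 5% CO2, 10% FBS plus 1% penicillin-streptomycin. Medium was RPMI for CCRF-CEM and EMEM for MDA-MB-468, SK-OV-3 and HT-29. Compound at 1 μM in 4% DMSO, triplicate wells, incubated 24-120 h, then 1 h with reagent. A490 read. Survival % = (treated − medium)/(control − medium) × 100.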

CCRF-CEM [3] = experiment: Antiproliferative activity against human CCRF-CEM cells assessed as growth inhibition at 1 uM after 24 to 96 hrs by spectrophotometry; type: functional, cell-based; outline: as §1
MDA-MB-468 [4] = experiment: Antiproliferative activity against human MDA-MB-468 cells assessed as growth inhibition at 1 uM after 24 hrs by spectrophotometry; type: functional, cell-based; outline: as §1
HT-29 = experiment: Antiproliferative activity against human HT-29 cells assessed as growth inhibition at 1 uM after 120 hrs by spectrophotometry relative to control; type: functional; details: for inhibition of growth at 1 µM: HT-29, 120 h, read-out: GI; outline: as §1
MDA-MB-468 [5] = experiment: Antiproliferative activity against human MDA-MB-468 cells assessed as growth inhibition at 1 uM after 96 hrs by spectrophotometry relative to control; type: functional; details: MDA-MB-468, 96 h, read-out: GI; outline: as §1
SK-OV-3 [6] = experiment: Antiproliferative activity against human SKOV3 cells assessed as growth inhibition at 1 uM after 96 hrs by spectrophotometry relative to control; type: functional; details: SK-OV-3, 96 h, read-out: GI; outline: as §1
CCRF-CEM [7] = experiment: Antiproliferative activity against human CCRF-CEM cells assessed as growth inhibition at 1 uM after 96 hrs by spectrophotometry relative to control; type: functional; details: read-out: GI; outline: as §1

| SMILES | logP [1] | growth inhibition (GI) (SK-OV-3 [2]) | growth inhibition (GI) (CCRF-CEM [3]) | growth inhibition (GI) (MDA-MB-468 [4]) | growth inhibition (GI) (HT-29) | inhibition of growth at 1 µM (MDA-MB-468 [5]) | inhibition of growth at 1 µM (SK-OV-3 [6]) | inhibition of growth at 1 µM (HT-29) | inhibition of growth at 1 µM (CCRF-CEM [7]) |
| --- | --- | --- | --- | --- | --- | --- | --- | --- | --- |
| COc1cccc2c1C(=O)c1c(O)c3c(c(O)c1C2=O)C[C@@](O)(C(=O)CO)C[C@@H]3O[C@H]1C[C@H](NC(C)=O)[C@H](O)[C@H](C)O1 | 1.18 | Active | inactive | inactive | Active |  |  |  |  |
| CCCCCCCCCC(=O)N[C@H]1C[C@H](O[C@H]2C[C@](O)(C(=O)CO)Cc3c(O)c4c(c(O)c32)C(=O)c2c(OC)cccc2C4=O)O[C@@H](C)[C@H]1O |  | Active | inactive | inactive | Active |  |  |  |  |
| CCCCCCCCCCCC(=O)N[C@H]1C[C@H](O[C@H]2C[C@](O)(C(=O)CO)Cc3c(O)c4c(c(O)c32)C(=O)c2c(OC)cccc2C4=O)O[C@@H](C)[C@H]1O |  |  | inactive | inactive |  | 38% | 58% | 64% |  |
| CCCCCCCCCCCCCCCC(=O)N[C@H]1C[C@H](O[C@H]2C[C@](O)(C(=O)CO)Cc3c(O)c4c(c(O)c32)C(=O)c2c(OC)cccc2C4=O)O[C@@H](C)[C@H]1O |  | Active | inactive | inactive | Active |  |  |  |  |
| CCSCCCCCCCCCCCC(=O)N[C@H]1C[C@H](O[C@H]2C[C@](O)(C(=O)CO)Cc3c(O)c4c(c(O)c32)C(=O)c2c(OC)cccc2C4=O)O[C@@H](C)[C@H]1O |  |  | inactive | inactive |  |  |  |  |  |
| CCCCCCCCCCCCCC(=O)N[C@H]1C[C@H](O[C@H]2C[C@](O)(C(=O)CO)Cc3c(O)c4c(c(O)c32)C(=O)c2c(OC)cccc2C4=O)O[C@@H](C)[C@H]1O |  |  |  | inactive |  | 31% | 50% | 41% | 27% |
| CCCCCCCC(=O)N[C@H]1C[C@H](O[C@H]2C[C@](O)(C(=O)CO)Cc3c(O)c4c(c(O)c32)C(=O)c2c(OC)cccc2C4=O)O[C@@H](C)[C@H]1O |  | Active | inactive | inactive | Active |  |  |  |  |
| COc1cccc2c1C(=O)c1c(O)c3c(c(O)c1C2=O)C[C@@](O)(C(=O)CO)C[C@@H]3O[C@H]1C[C@H](N)[C@H](O)[C@H](C)O1 [DOXORUBICIN] | 0.6 |  |  |  |  |  |  |  |  |
| CCCCCCCCCCCCCCCCCC(=O)N[C@H]1C[C@H](O[C@H]2C[C@](O)(C(=O)CO)Cc3c(O)c4c(c(O)c32)C(=O)c2c(OC)cccc2C4=O)O[C@@H](C)[C@H]1O |  | Active | inactive | inactive | Active |  |  |  |  |
| CCCCCCCCCCCCCCCCCCCC(=O)N[C@H]1C[C@H](O[C@H]2C[C@](O)(C(=O)CO)Cc3c(O)c4c(c(O)c32)C(=O)c2c(OC)cccc2C4=O)O[C@@H](C)[C@H]1O |  | Active | inactive | inactive | Active |  |  |  |  |
